Here are results for 11 molecules from ChEMBL document CHEMBL1126638, “Intracellular delivery of bioactive AZT nucleotides by aryl phosphate derivatives of AZT” (J Med Chem, 1993).

The test system of experiment [1] is CCRF-CEM. In words: Antiviral activity in HIV-2 infected CEM cells which are deficient in Thymidine Kinase. Type of experiment: functional, cell-based. Conditions: Homo sapiens. In short, it runs like this: (§1)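 Cells at 5 × 10^5/mL infected with HIV-1 (III_B, stocks from infected MT-4 supernatants) or HIV-2 (ROD) at 100 CCID50 per mL, then mixed with compound dilutions. Giant cell formation recorded microscopically at day 4 (CEM). Viable MT-4 cells counted by trypan blue at day 5. EC50 is the concentration giving 50% protection against viral cytopathicity. Mean of two to four independent experiments.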

Experiment [2] concerns CCRF-CEM. Description: Anti HIV-1 activity in human lymphocyte CEM/0 cell line. Type of experiment: functional, cell-based. In short, it runs like this:
as §1

The test system of experiment [3] is CCRF-CEM. In words: Anti HIV-2 activity in human lymphocyte CEM/0 cell line. Type of experiment: functional, cell-based. An outline of the steps: as §1
In experiment [4] the test system is CCRF-CEM. Description: cytotoxic activity in CEM/0 cell line. Conditions: Homo sapiens. Type of experiment: functional. In short, it runs like this: (§2)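 Mock-infected MT-4 or CEM cell cultures incubated with compound dilutions in the same format as the antiviral assay. CC50 is the concentration reducing viable cell number (MT-4, trypan blue, day 5) […] by 50%. Mean of two to four independent experiments.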

Experiment [5] concerns MT4. In words: Anti HIV-2 activity in human lymphocyte MT-4 cell line. Type of experiment: functional, cell-based. An outline of the steps:
as §1

Experiment [6] relates to MT4. In words: cytotoxic activity in MT-4 cell line. Type of experiment: functional. Conditions: Homo sapiens. In short, it runs like this: as §2
The subject of experiment [7] is MT4. Description: Anti HIV-1 activity in human lymphocyte MT-4 cell line. Type of experiment: functional, cell-based. In short, it runs like this:
as §1

Experiment [8] in a line: EC50 of HIV-2 in CEM/TK versus EC50 of HIV-2 in CEM/0. Type of experiment: functional. An outline of the steps: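 Ratio of the HIV-2 EC50 in thymidine kinase-deficient CEM/TK⁻ cells to the HIV-2 EC50 in CEM/O cells. Both values come from the cytopathicity-protection assay.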
Experiment [9] in a line: Selective index is the ratio of cytotoxic concentration to effective concentration against MT-4 cell line. Type of experiment: functional, MT4. In short, it runs like this:
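Selectivity index for HIV-2 in MT-4 cells is the CC50 (mock-infected cultures, trypan blue viable count at day 5) divided by the EC50 (protection of infected cultures from HIV-2 cytopathicity).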

As a reminder, the EC50 is the concentration giving half of the maximal effect. High values mean a need for much substance, low ones an effect from little substance. One may read the CC50 as the concentration giving 50% cytotoxicity. On to `CCCc1ccc(OP(=O)(NC(C)C(=O)OC)OCC2OC(n3cc(C)c(=O)[nH]c3=O)CC2N=[N+]=[N-])cc1` (stereo not drawn), for which the EC50 was found to be 3000 nM with CCRF-CEM [1]; 41 nM with CCRF-CEM [2]; 51 nM in the experiment on CCRF-CEM [3]; 45 nM with MT4 [5]; 43 nM in the experiment with MT4 [7]. Moreover, the CC50 in the experiment with CCRF-CEM [4] was found to be 32700 nM; in the experiment with MT4 [6], 28000 nM. For the same molecule, the Ratio in [8] turned out to be 59. Also, the Selectivity index in experiment [9] is reported as 631.

For `COC(=O)C(C)NP(=O)(OCC1OC(n2cc(C)c(=O)[nH]c2=O)CC1N=[N+]=[N-])Oc1ccc(OC)cc1` (stereo not drawn), the EC50 in the experiment with CCRF-CEM [1] worked out at 9000 nM; in the experiment on CCRF-CEM [2], 57 nM; in the experiment with CCRF-CEM [3] it was 65 nM; with MT4 [5] it was 69 nM; in the experiment with MT4 [7] it was 71 nM. Further, the CC50 turned out to be 42600 nM in the experiment on CCRF-CEM [4] and 182000 nM with MT4 [6]. Further, in experiment [8], the Ratio was determined as 138. Also, the Selectivity index in [9] is listed as 2638.

Regarding `COC(=O)C(NP(=O)(OCC1OC(n2cc(C)c(=O)[nH]c2=O)CC1N=[N+]=[N-])Oc1ccccc1)C(C)C` (stereo not drawn), the EC50 was 13000 nM in the experiment on CCRF-CEM [1]; 140 nM with CCRF-CEM [2]; 210 nM in the experiment with CCRF-CEM [3]; 87 nM in the experiment with MT4 [5]; 99 nM in the experiment on MT4 [7]. Further, the half-maximal cytotoxic concentration (CC50) turned out to be 123000 nM with CCRF-CEM [4] and 205000 nM with MT4 [6]. In addition, the Ratio in [8] was 62. Further, in experiment [9], the Selectivity index stood at 1891.

Take `Cc1cn([C@H]2C[C@H](N=[N+]=[N-])[C@@H](CO)O2)c(=O)[nH]c1=O` [ZIDOVUDINE]: the EC50 was greater than 100000 nM in the experiment with CCRF-CEM [1], 3 nM in the experiment with CCRF-CEM [2], 4 nM in the experiment with CCRF-CEM [3] and 2 nM in the experiment with MT4 [7]. In addition, the CC50 in the experiment on CCRF-CEM [4] was greater than 500000 nM; in the experiment with MT4 [6] it was 6000 nM. Besides, in [8], the Ratio is greater than 28600. In addition, the Selectivity index in [9] was 2000.

In the case of `COC(=O)C(Cc1ccccc1)NP(=O)(OCC1OC(n2cc(C)c(=O)[nH]c2=O)CC1N=[N+]=[N-])Oc1ccccc1` (stereo not drawn), the 50% effective concentration (EC50) in the experiment with CCRF-CEM [1] came to 10000 nM; with CCRF-CEM [2], 97 nM; with CCRF-CEM [3], 160 nM; with MT4 [5], 110 nM; in the experiment with MT4 [7], 80 nM. Also, the CC50 with CCRF-CEM [4] is 161000 nM; in the experiment with MT4 [6] it was 208000 nM. Also, the Ratio in [8] was determined as 62. In addition, the Selectivity index in [9] is given as 2356.

With `COC(=O)C(C)NP(=O)(OCC1OC(n2cc(C)c(=O)[nH]c2=O)CC1N=[N+]=[N-])Oc1ccc(F)cc1` (stereo not drawn), the EC50 with CCRF-CEM [1] is 3000 nM; in the experiment on CCRF-CEM [2] it was 48 nM; in the experiment on CCRF-CEM [3], 65 nM; in the experiment on MT4 [5], 54 nM; with MT4 [7], 41 nM. Also, the CC50 in the experiment on CCRF-CEM [4] worked out at 128000 nM; with MT4 [6], 206000 nM. The Ratio in [8] amounted to 46. Moreover, in experiment [9], the Selectivity index is recorded as 3815.

`CCc1ccc(OP(=O)(NC(C)C(=O)OC)OCC2OC(n3cc(C)c(=O)[nH]c3=O)CC2N=[N+]=[N-])cc1` (stereo not drawn): the EC50 in the experiment with CCRF-CEM [1] was 8700 nM; in the experiment with CCRF-CEM [2] it was 48 nM; in the experiment on CCRF-CEM [3], 60 nM; in the experiment on MT4 [5], 70 nM; with MT4 [7], 68 nM. Further, the values for the CC50 in the experiment on CCRF-CEM [4] and with MT4 [6] were 31700 nM and 11000 nM, respectively. Also, the Ratio in experiment [8] was 145. The Selectivity index in [9] was 153.

On to `COC(=O)CNP(=O)(OCC1OC(n2cc(C)c(=O)[nH]c2=O)CC1N=[N+]=[N-])Oc1ccccc1` (stereo not drawn), for which the concentration giving a half-maximal response (EC50) in the experiment with CCRF-CEM [1] was greater than 100000 nM; in the experiment with CCRF-CEM [2], 97 nM; in the experiment on CCRF-CEM [3], 230 nM; in the experiment on MT4 [5] it was 200 nM; in the experiment on MT4 [7], 160 nM. Besides, the CC50 in the experiment with CCRF-CEM [4] and in the experiment on MT4 [6] was greater than 500000 nM throughout. Moreover, the Ratio in [8] is greater than 435. For the same molecule, in experiment [9], the Selectivity index was greater than 2500.

As to `CCCCCc1ccc(OP(=O)(NC(C)C(=O)OC)OCC2OC(n3cc(C)c(=O)[nH]c3=O)CC2N=[N+]=[N-])cc1` (stereo not drawn), the half-maximal effective concentration (EC50) came to 8000 nM in the experiment with CCRF-CEM [1]; 51 nM with CCRF-CEM [2]; 60 nM with CCRF-CEM [3]; 74 nM in the experiment on MT4 [5]; 103 nM in the experiment on MT4 [7]. Further, the half-maximal cytotoxic concentration (CC50) was 9000 nM in the experiment with CCRF-CEM [4] and 7000 nM in the experiment on MT4 [6]. Also, the Ratio in experiment [8] came out at 133. In [9], the Selectivity index came to 99.

Take `COC(=O)C(C)NP(=O)(OCC1OC(n2cc(C)c(=O)[nH]c2=O)CC1N=[N+]=[N-])Oc1ccc(C)cc1` (stereo not drawn): the EC50 with CCRF-CEM [1] was determined as 7000 nM; in the experiment with CCRF-CEM [2] it was 65 nM; in the experiment with CCRF-CEM [3], 56 nM; in the experiment on MT4 [5], 53 nM; in the experiment with MT4 [7], 51 nM. The CC50 in the experiment with CCRF-CEM [4] was found to be 43000 nM; with MT4 [6], 27000 nM. In experiment [8], the Ratio turned out to be 125. In addition, the Selectivity index in experiment [9] was 509.

Regarding `COC(=O)[C@H](C)NP(=O)(OC[C@H]1O[C@@H](n2cc(C)c(=O)[nH]c2=O)C[C@@H]1N=[N+]=[N-])Oc1ccccc1` (stereo partly drawn), the EC50 is 12000 nM in the experiment on CCRF-CEM [1]; 55 nM in the experiment with CCRF-CEM [2]; 70 nM in the experiment with CCRF-CEM [3]; 7 nM in the experiment with MT4 [5]; 6 nM with MT4 [7]. For the same molecule, the CC50 was 172000 nM in the experiment on CCRF-CEM [4] and greater than 50000 nM in the experiment with MT4 [6]. The Ratio in [8] amounted to 171. Further, the Selectivity index in [9] was greater than 5555.
